Laboratory results reported in BindingDB's records for doi:10.1021/jm501455s (Istituto Italiano Di Tecnologia, 2014).

These compounds were tested against T1, N-acylethanolamine-hydrolyzing acid amidase (Rattus norvegicus, UniProt Q5KTC7) (assay: Inhibition of NAAA in Sprague-Dawley rat lung assessed as inhibition of hydrolysis of 10-cis-heptadecenoylethanolamide by UPLC/MS method).
T1 sequence (Q5KTC7 whole entry): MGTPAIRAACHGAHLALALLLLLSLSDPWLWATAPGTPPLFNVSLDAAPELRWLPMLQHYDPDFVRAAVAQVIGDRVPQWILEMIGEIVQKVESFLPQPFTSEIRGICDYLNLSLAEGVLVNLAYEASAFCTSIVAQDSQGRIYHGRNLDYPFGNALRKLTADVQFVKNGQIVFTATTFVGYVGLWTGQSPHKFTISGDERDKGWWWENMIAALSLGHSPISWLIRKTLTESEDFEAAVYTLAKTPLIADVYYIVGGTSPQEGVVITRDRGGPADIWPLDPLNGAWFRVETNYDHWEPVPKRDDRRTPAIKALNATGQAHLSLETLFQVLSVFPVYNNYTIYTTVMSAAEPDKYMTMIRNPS
Procedure, shortened: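 Native NAAA enzyme prepared from rat lungs, not a recombinant construct. The substrate, 10-cis-heptadecenoylethanolamide, is an unnatural fatty acid ethanolamide. Inhibition of its hydrolysis was measured, and the median inhibitory concentration (IC50) was reported.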
With `Cc1ccc(-c2ccc(COC(=O)N[C@H]3C(=O)O[C@H]3C)cc2)cc1` the IC50 was 24 nM. In the case of `C[C@@H]1OC(=O)[C@@H]1NC(=O)OCC#Cc1ccccc1`, the IC50 is reported as 15 nM. Compound `C[C@@H]1OC(=O)[C@@H]1NC(=O)OCc1ccc(-c2ccc(C(F)(F)F)cc2)cc1` [US9353075, 44] has an IC50 of 28 nM.
